According to ChEMBL document CHEMBL4004835, “Discovery of Novel Disruptor of Silencing Telomeric 1-Like (DOT1L) Inhibitors using a Target-Specific Scoring Function for the (S)-Adenosyl-l-methionine (SAM)-Dependent Methyltransferase Family” (J Med Chem, 2017):
The source made the active and inactive calls. No cut-off for these calls is given here.

What was measured:
[1] = target: T1, Histone-lysine N-methyltransferase, H3 lysine-79 specific (Homo sapiens, UniProt Q8TEK3); experiment: Inhibition of N-terminal 6His-tagged human DOT1L (1 to 416 residues) expressed in Escherichia coli BL21(DE3) at 50 uM preincubated for 15 mins followed by [3H]-SAM addition measured after 120 mins by radioactive methylation assay
Outline: (§1)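 DOT1L and compound preincubated 15 min at room temperature; oligonucleosome and 3H-SAM added; reaction 120 min at room temperature, stopped with cold SAM; transferred to 0.5% PEI-pretreated filter plate, washed 3× with water, read by liquid scintillation counting.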
Target sequence in this assay (Q8TEK3 whole entry, looked up, the tested form may be a part): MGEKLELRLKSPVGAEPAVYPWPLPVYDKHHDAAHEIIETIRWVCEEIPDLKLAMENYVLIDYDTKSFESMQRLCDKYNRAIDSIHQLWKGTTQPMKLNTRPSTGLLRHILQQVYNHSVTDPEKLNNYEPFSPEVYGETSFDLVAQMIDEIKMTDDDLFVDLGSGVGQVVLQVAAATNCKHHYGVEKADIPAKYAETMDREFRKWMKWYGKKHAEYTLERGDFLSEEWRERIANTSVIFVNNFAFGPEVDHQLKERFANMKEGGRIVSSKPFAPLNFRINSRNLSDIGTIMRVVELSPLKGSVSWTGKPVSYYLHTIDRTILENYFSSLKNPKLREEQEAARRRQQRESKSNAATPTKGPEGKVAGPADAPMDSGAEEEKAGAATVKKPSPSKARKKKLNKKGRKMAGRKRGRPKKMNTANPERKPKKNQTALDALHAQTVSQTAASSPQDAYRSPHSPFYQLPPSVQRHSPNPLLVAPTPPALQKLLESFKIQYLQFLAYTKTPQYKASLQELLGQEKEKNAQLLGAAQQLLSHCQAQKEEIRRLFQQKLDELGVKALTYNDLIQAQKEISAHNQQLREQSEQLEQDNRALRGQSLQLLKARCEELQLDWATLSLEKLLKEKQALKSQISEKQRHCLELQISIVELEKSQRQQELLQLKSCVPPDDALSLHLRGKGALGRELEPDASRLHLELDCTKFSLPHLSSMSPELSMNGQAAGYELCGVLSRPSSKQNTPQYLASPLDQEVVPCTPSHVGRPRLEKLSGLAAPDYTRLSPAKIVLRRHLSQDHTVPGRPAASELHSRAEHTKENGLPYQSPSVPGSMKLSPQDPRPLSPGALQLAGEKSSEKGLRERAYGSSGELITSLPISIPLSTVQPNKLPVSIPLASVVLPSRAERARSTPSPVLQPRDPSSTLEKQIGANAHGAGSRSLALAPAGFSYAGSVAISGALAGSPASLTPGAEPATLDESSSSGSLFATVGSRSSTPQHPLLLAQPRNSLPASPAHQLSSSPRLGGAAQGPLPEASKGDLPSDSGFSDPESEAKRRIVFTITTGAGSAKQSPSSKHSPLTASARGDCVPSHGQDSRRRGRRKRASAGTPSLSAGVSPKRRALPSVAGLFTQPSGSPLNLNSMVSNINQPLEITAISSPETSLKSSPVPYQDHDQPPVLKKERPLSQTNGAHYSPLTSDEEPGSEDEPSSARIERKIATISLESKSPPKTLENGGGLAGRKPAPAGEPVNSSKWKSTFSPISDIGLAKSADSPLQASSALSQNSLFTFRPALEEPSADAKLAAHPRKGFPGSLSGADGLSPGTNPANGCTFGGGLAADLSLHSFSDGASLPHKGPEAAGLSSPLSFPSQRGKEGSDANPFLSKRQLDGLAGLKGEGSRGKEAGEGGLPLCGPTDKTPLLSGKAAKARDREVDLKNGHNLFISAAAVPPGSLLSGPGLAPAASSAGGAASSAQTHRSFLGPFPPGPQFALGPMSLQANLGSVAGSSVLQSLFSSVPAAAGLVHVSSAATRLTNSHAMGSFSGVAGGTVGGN

[2] = target: T1, Histone-lysine N-methyltransferase, H3 lysine-79 specific; experiment: Inhibition of N-terminal 6His-tagged human DOT1L (1 to 416 residues) expressed in Escherichia coli BL21(DE3) at preincubated for 15 mins followed by [3H]-SAM addition measured after 120 mins by radioactive methylation assay; outline: as §1
Target sequence in this assay (Q8TEK3 whole entry, the tested form may be a part): as the sequence (Q8TEK3 whole entry, looked up, the tested form may be a part) above

[3] = target: T1, Histone-lysine N-methyltransferase, H3 lysine-79 specific; experiment: Inhibition of N-terminal 6His-tagged human DOT1L (1 to 416 residues) expressed in Escherichia coli BL21(DE3) at 50 uM using histone H3 as substrate preincubated for 15 mins followed by SAM addition measured after 60 mins by AlphaLISA assay
Outline: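 DOT1L (80 nM final) preincubated with compound 15 min at 25 °C; SAM 1 mM and oligonucleosomes 0.25 ng/μL added in 50 mM Tris-HCl pH 8.0, 150 mM NaCl, 3 mM MgCl2, 0.1% BSA, 60 min at 25 °C; stopped with high-salt buffer; H3K79me2 detected with anti-H3 acceptor beads, biotinylated antibody, then streptavidin donor beads.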
Target sequence in this assay (Q8TEK3 whole entry, looked up, the tested form may be a part): as above

[4] = target: T1, Histone-lysine N-methyltransferase, H3 lysine-79 specific; experiment: Inhibition of N-terminal 6His-tagged human DOT1L (1 to 416 residues) expressed in Escherichia coli BL21(DE3) at 50 and 100 uM preincubated for 15 mins followed by [3H]-SAM addition measured after 120 mins by radioactive methylation assay; outline: as §1
Target sequence in this assay (Q8TEK3 whole entry, looked up, the tested form may be a part): as above

Compound	inhibition [1] [%]	other results
Cc1ccccc1Cc1nnc2sc(-c3cccc(F)c3)nn12	27	–
CCCc1nnc2sc(-c3cccc(F)c3)nn12	35	–
c1ccc2c(c1)nnn2Cc1nnc2sc(C34CC5CC(CC(C5)C3)C4)nn12	38	–
Fc1cccc(-c2nn3c(-c4cccc(F)c4)nnc3s2)c1	11	–
O=C1C/C(=N\Nc2nc(-c3cccc(O)c3)cs2)c2ccccc21	–	inhibition [3]: > 40%; inhibition [4]: Active
Fc1cccc(-c2nn3c(Cc4ccccc4)nnc3s2)c1	33	–
COc1ccc(-c2nn3c(Cn4nnc5ccccc54)nnc3s2)cc1OC	56	–
CC(C)N(CCCNC(=O)Nc1ccc(C(C)(C)C)cc1)C[C@H]1O[C@@H](n2ccc3c(N)ncnc32)[C@H](O)[C@@H]1O	–	inhibition [3]: > 40%
Fc1cccc(-c2nn3c(CSc4ccccc4)nnc3s2)c1	21	–
Fc1cccc(-c2nn3c(CCc4ccccc4)nnc3s2)c1	18	–
c1ccc2c(c1)nnn2Cc1nnc2sc(-c3ccc4c(c3)OCCO4)nn12	66	IC50 [2]: 8.4 µM
CCc1nnc2sc(-c3cccc(F)c3)nn12	13	–
Fc1cccc(-c2nn3c(-c4ccccc4)nnc3s2)c1	15	–
CCOc1cc(CNCc2ccc(C(=O)O)cc2)ccc1OCc1cccs1	–	inhibition [3]: > 40%; inhibition [4]: Active
Cc1ccc(Cn2c(SCC(=O)N/N=C/c3ccc(O)cc3)nc3ccccc32)cc1	–	inhibition [3]: > 40%; inhibition [4]: Active
Cc1ccc(-c2nn3c(Cn4cnc5ccccc54)nnc3s2)cc1C	72	IC50 [2]: 17.4 µM
Cc1nc2ccccc2n1Cc1nnc2sc(-c3ccc(F)c(Br)c3)nn12	49	–
Brc1cccc(-c2nn3c(Cn4cnc5ccccc54)nnc3s2)c1	62	IC50 [2]: 4.09 µM
Fc1cccc(-c2nn3c(CN4CCCCC4)nnc3s2)c1	6	–
Fc1cccc(-c2nn3c(Cc4ccccc4F)nnc3s2)c1	25	–
Fc1cccc(-c2nn3c(Cn4cnc5ccccc54)nnc3s2)c1	57	–

More lines, main results first:

inhibition [1] [%]	Compound	other results
69	Fc1ccc(-c2nn3c(Cn4nnc5ccccc54)nnc3s2)cc1	IC50 [2]: 4.64 µM
50	Brc1ccc(-c2nn3c(Cn4nnc5ccccc54)nnc3s2)cc1	–
52	Cc1ccc(OCc2nn3c(Cn4nnc5ccccc54)nnc3s2)cc1	–
55	c1ccc(-c2nn3c(Cn4cnc5ccccc54)nnc3s2)cc1	–
63	c1ccc(Cc2nn3c(Cn4nnc5ccccc54)nnc3s2)cc1	IC50 [2]: 19.4 µM
53	c1ccc(-c2nn3c(Cn4nnc5ccccc54)nnc3s2)nc1	–
50	Cc1cccc(OCc2nn3c(Cn4nnc5ccccc54)nnc3s2)c1	–
55	Cc1ccccc1-c1nn2c(Cn3nnc4ccccc43)nnc2s1	–
70	COc1cccc(-c2nn3c(Cn4nnc5ccccc54)nnc3s2)c1	IC50 [2]: 6.47 µM
65	c1ccc2c(c1)nnn2Cc1nnc2sc(-c3ccc4c(c3)OCO4)nn12	IC50 [2]: 3.96 µM
50	CCOc1ccc(-c2nn3c(Cn4nnc5ccccc54)nnc3s2)cc1	–
55	COc1ccccc1-c1nn2c(Cn3nnc4ccccc43)nnc2s1	–
43	c1ccc(OCc2nn3c(Cn4nnc5ccccc54)nnc3s2)cc1	–
48	c1coc(-c2nn3c(Cn4nnc5ccccc54)nnc3s2)c1	–
67	CC(C)(C)c1ccc(-c2nn3c(Cn4nnc5ccccc54)nnc3s2)cc1	IC50 [2]: 4.48 µM
54	COc1ccc(-c2nn3c(Cn4nnc5ccccc54)nnc3s2)cc1	–
